Format in all cases: functional
Assay [1] has as its system Rattus norvegicus. In words: Antinociceptive activity in ip dosed Wistar rat partial sciatic nerve ligation model assessed as reversal of cold allodynia after 30 mins. The following applies: 0.5 h. The gist of the method: (§1)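 Wistar rats (200–250 g) with nerve injury, compounds i.p. in 30% v/v PEG 400; dose–response curves in each sensory test (spontaneous pain and cold allodynia as paw withdrawal duration; tactile allodynia and hyperalgesia as withdrawal threshold). ED50 linearly interpolated between doses just above and below 50% response; time of peak effect recorded.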

Assay [2] has as its system Rattus norvegicus. In words: Antinociceptive activity in ip dosed Wistar rat chronic constriction injury model assessed as reversal of spontaneous pain response after 30 mins. The following applies: 0.5 h. The gist of the method:
as §1

For assay [3], the system named is Rattus norvegicus. Kind of assay: Antinociceptive activity in ip dosed Wistar rat chronic constriction injury model assessed as reversal of mechanical allodynia after 30 mins. The following applies: 0.5 h. Summed up: as §1
Assay [4] deals with Rattus norvegicus. In words: Antinociceptive activity in ip dosed Wistar rat partial sciatic nerve ligation model assessed as reversal of tactile allodynia after 120 mins. The following applies: 2 h. The gist of the method: as §1

In general, ED50 refers to the dose at which the effect has come halfway, by size or by number of responders. Regarding `CCN1CCc2c(c(C(C)(C)C)nn2C(=O)Nc2ccc(Br)cc2)C1`, the ED50 in the assay on Rattus norvegicus [1] is 68 mg/kg; with Rattus norvegicus [2] it was 27.3 mg/kg; in the assay on Rattus norvegicus [3], 37.3 mg/kg.

As for `CCN1CCc2c(c(C(C)(C)C)nn2C(=O)Nc2ccc(C)cc2C)C1`, the ED50 in the assay on Rattus norvegicus [4] is 36.1 mg/kg.
